In ChEMBL document CHEMBL1125216, “Potent, orally active imidazo[4,5-b]pyridine-based angiotensin II receptor antagonists” (J Med Chem, 1991) one finds IC50, ED50 and Peak inhibition data, which are given here for seven compounds.

Structures are written as SMILES.

Assay [1] has as its target Type-1 angiotensin II receptor (Oryctolagus cuniculus) (UniProt P34976). Description: Binding affinity towards Angiotensin receptor from rabbit aorta.
Assay [2] has as its target Type-1 angiotensin II receptor (Rattus norvegicus) (UniProt P25095). Description: The compound was tested for inhibition of angiotensin II receptor induced pressor response in rat after intravenous administration.
The test system of assay [3] is Rattus norvegicus. Nature of the assay: Percentage peak pressor response in rat after peroral administration at a dose of 0.1 mg/kg of the compound. It counts as functional. To be noted: route oral. In short, it runs like this:
(§1)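 Conscious male Sprague-Dawley rats (300–400 g) fitted with arterial and venous catheters. Compound given orally as a suspension in 1 N NaOH–0.5% methocel (10:90). Pressor response to AII (0.1 μg/kg iv) measured before and after dosing. Peak inhibition of the AII response is expressed as a percentage at each dose.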

For assay [4], the system named is Rattus norvegicus. Description: Percentage peak pressor response in rat after intravenous administration at a dose of 0.03 mg/kg of the compound. It counts as functional. The gist of the method: (§2)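 Male Sprague-Dawley rats (300–400 g), conscious, with arterial (blood pressure) and venous (dosing) catheters. Pressor responses to AII 0.1 μg/kg iv recorded before and after iv compound. Vehicle: saturated NaHCO3 15%, saline 35%, water 50%.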

Assay [5] concerns Rattus norvegicus. Nature of the assay: Percentage peak pressor response in rat after peroral administration at a dose of 0.3 mg/kg of the compound. The class given is functional. To be noted: route oral. In short, it runs like this: as §1
Assay [6] deals with Rattus norvegicus. Description: Percentage peak pressor response in rat after intravenous administration at a dose of 0.3 mg/kg of the compound. The class given is functional. The gist of the method: as §2
In assay [7] the test system is Rattus norvegicus. Nature of the assay: Percentage peak pressor response in rat after peroral administration at a dose of 0.03 mg/kg of the compound. To be noted: route oral. It counts as functional. In short, it runs like this:
as §1

The subject of assay [8] is Rattus norvegicus. Nature of the assay: Percentage peak pressor response in rat after intravenous administration at a dose of 0.1 mg/kg of the compound. The class given is functional. In short, it runs like this:
as §2

Chain of Type-1 angiotensin II receptor (Oryctolagus cuniculus) (P34976 whole entry, looked up): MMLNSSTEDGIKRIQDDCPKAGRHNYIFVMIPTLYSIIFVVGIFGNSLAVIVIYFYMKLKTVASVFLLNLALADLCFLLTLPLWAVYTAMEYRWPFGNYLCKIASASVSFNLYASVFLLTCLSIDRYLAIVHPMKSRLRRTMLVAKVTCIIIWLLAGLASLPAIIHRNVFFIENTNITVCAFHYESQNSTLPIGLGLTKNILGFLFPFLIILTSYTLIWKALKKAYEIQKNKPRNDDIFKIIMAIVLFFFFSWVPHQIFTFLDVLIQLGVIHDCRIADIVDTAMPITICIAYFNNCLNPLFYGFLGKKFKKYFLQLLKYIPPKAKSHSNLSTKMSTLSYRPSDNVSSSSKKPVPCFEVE
Chain of Type-1 angiotensin II receptor (Rattus norvegicus) (P25095 whole entry, looked up): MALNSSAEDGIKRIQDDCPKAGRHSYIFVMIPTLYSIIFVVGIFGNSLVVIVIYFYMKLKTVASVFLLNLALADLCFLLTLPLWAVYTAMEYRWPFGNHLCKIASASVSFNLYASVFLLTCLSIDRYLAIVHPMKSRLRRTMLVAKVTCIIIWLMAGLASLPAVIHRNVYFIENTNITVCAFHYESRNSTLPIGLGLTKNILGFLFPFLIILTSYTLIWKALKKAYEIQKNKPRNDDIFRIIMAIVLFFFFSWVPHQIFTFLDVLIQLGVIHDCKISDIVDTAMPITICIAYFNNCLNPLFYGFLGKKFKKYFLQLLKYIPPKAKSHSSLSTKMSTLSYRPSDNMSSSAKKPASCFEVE

By IC50 is commonly meant the concentration that gives 50% inhibition. A lower IC50 goes with inhibition by little substance. For `CCCCC1=NC(Cl)C(C(=O)O)N1Cc1ccc(-c2ccccc2-c2nn[nH]n2)cc1` (stereo not given), the IC50 in assay [1] is on record as 6 nM. In other words, the single-digit nanomolar range.
In general, ED50 refers to the dose that gives a 50% effect, or the effect in half of the subjects. A higher ED50 goes with a need for a large dose. As for `CCCc1nc2c(C)cc(C)nc2n1Cc1ccc(-c2ccccc2-c2nn[nH]n2)cc1`, the IC50 in assay [1] was 0.3 nM. Besides, the 50% effect level in assay [2] (ED50) was put at a dose of 0.087 mg/kg.
In assay [1], `CCCc1nc2cccnc2n1Cc1ccc(-c2ccccc2-c2nn[nH]n2)cc1` showed an IC50 of 8 nM.
In assay [1], `CCCc1nc2ccc(C)nc2n1Cc1ccc(-c2ccccc2-c2nn[nH]n2)cc1` had an IC50 of 2 nM. The compound also returned a 50% effective dose (ED50) in assay [2] of 1 mg/kg.
The like results for `CCCCc1nc2c(C)cc(C)nc2n1Cc1ccc(-c2ccccc2-c2nn[nH]n2)cc1` were, in that order, 0.5 nM and 0.45 mg/kg.
`CCCc1nc2c(C)ccnc2n1Cc1ccc(-c2ccccc2-c2nn[nH]n2)cc1` had an IC50 in assay [1] of 1 nM.
Regarding `CCc1nc2c(C)cc(C)nc2n1Cc1ccc(-c2ccccc2-c2nn[nH]n2)cc1` [L-158809], the Peak inhibition with Rattus norvegicus [3] was 75%; in the assay on Rattus norvegicus [4], 36%; in the assay with Rattus norvegicus [5] it was 92%; with Rattus norvegicus [6], 99%; with Rattus norvegicus [7], 52%; with Rattus norvegicus [8] it was 85%.
